FLuc inh counter: counter-screen for luciferase assay inhibitors: firefly luciferase inhibition. P08659. ATPLite firefly luciferase biochemical luminescence, 10 min. inhibition, % at 10 µM. 1.5% of 200,000 active. AID 1006;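 active = inhibition above about 50% when tested at 10 µM, limit read from the data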
Target sequence (P08659 whole entry, looked up): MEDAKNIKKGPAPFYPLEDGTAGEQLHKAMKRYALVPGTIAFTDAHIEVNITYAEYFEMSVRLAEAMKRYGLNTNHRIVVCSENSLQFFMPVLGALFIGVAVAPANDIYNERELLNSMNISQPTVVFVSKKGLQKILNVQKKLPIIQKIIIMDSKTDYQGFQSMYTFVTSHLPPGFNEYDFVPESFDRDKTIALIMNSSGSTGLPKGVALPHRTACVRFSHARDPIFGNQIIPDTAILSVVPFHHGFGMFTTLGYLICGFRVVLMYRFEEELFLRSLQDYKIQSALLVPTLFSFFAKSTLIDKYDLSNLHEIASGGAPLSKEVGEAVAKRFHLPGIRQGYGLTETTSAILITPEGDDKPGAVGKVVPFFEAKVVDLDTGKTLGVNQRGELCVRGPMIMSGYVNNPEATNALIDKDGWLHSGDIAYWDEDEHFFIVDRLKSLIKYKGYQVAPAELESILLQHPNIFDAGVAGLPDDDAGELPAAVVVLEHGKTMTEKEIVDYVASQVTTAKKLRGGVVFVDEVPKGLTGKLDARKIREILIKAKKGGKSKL
TRAIL sens C8: sensitizes caspase-8 expressing cells to TRAIL; inhibition (viability loss, TRAIL sensitization), % at 10 µM; 1% of 360,000 active; AID 624354; NB7+C8 cells + TRAIL, ATPlite viability luminescence;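 active = compounds causing at least 50% loss of cell viability in the single-dose screen, relative to plate controls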
HSP90 inh: inhibitors of HSP90 luciferase refolding in rabbit reticulocyte lysate; luciferase refolding luminescence, 3 h; 0.91% of 290,000 active; inhibition, % at 5.6 µM; AID 1789;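 active = inhibition above the screen-wide mean plus 3 SD, computed separately per campaign, cut at about 16% in these data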;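 also: 0% = DMSO wells and 100% = 60 µM geldanamycin wells; inhibitors lower the luminescence because luciferase stays unfolded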
PPC-1+TRAIL kill: PPC-1 cancer cell killing with TRAIL present. cell killing (% activity), % at 4 µM or 5 µM. PPC-1 cells + TRAIL, ATPLite viability luminescence. 0.41% of 220,000 active;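 active = cell killing above 50% in the first pass at 4 µM, then a duplicate retest at 5 µM averaging 50% or more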;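 also: plate controls were cells with TRAIL plus DMSO for no effect and medium-only wells lacking cells for full effect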
STAT3 inh-1: reduces IL-6 driven STAT3 reporter signal | U3A cells, IL-6 STAT3-luciferase reporter, luminescence; host cell line lacks STAT1 | 0.89% of 190,000 active | inhibition, % at 5.5 µM;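 active = inhibition above the mean inhibition across all screened compounds plus 3 SD, cut at about 44% in these data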;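 also: 0% = DMSO only wells and 100% = 100 µM nifuroxazide control wells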
FLuc stim CS: affects firefly luciferase, flagging false hits in luciferase stimulation screens; activation factor at 10 µM; AID 1027; ATPlite luciferase biochemical, luminescence, 10 min; 0 = ATP-free wells, 1 = DMSO control; 200,000 tested, under 10 active; P08659;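 active = luciferase activation factor, scaled between plate controls, of at least 2 with compound at 10 µM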
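Assay system – cell-free luciferase reagent · Medium – PBS-based ATP solution · Dosing – test compounds dosed from 2 mM stocks in 100% DMSO · Timing – 10 min, room temperature · Technique – light output (luminescence) · Measure – luminescence gain marking luciferase activators · Controls – No-ATP low control, compound-free enzyme-plus-ATP high control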
STAT3 inh-2: confirmation of STAT3 signaling inhibitors; shares compounds with STAT3 inh-1; U3A cells, IL-6 STAT3 luciferase reporter, luminescence; cell line lacks STAT1; inhibition, % at 5.7 µM; 45% of 1,200 active;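 active = inhibition above the hit cutoff computed for the primary STAT3 screen, cut at about 44% in these data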;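 also: 0% = IL-6 plus DMSO and 100% = IL-6 plus nifuroxazide control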
NFkB inh STAT3ct: NF-kappaB inhibition in STAT3 inhibitor counter-screen; HEK293T NF-kB luciferase reporter, TNF-alpha induced; inhibition, % at 5.7 µM; 36% of 1,200 active; shares compounds with STAT3 inh-1;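 active = inhibition above the mean of solvent-only control wells plus 3 SD, cutoff set per campaign, cut at about 13% in these data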;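 also: 0% = TNF-alpha with DMSO and 100% = TNF-alpha with MG high control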
STAT1 inh STAT3c: counter-screen for STAT3 inhibitors: STAT1 inhibition; NIH 3T3 STAT1-luciferase reporter, IFN-gamma induced, luminescence; shares compounds with STAT3 inh-1; inhibition, % at 5.7 µM; 27% of 1,200 active;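 active = inhibition above the mean plus 3 SD of solvent-only control wells, limit set per screening run, cut at about 16% in these data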;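 also: 0% = DMSO with IFN-gamma and 100% = nifuroxazide control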
* = called active by the depositor; . = no result shown. In the library only some 2.2% were active in any assay of this set; here they are far more common.

SMILES	FLuc inh counter	TRAIL sens C8	HSP90 inh	PPC-1+TRAIL kill	STAT3 inh-1	FLuc stim CS	STAT3 inh-2	NFkB inh STAT3ct	STAT1 inh STAT3c
O=C(COc1ccc2ccccc2c1)Nc1nc2ccccc2[nH]1	-4.4	0.5	-0.4	-8.7	-3.5	1	.	.	.
Cc1ccc(NC(=O)Cc2nn(C)c(=O)c3ccccc23)cc1F	-1.2	16.7	5.5	-10.5	84.8*	1	76.7*	25.3*	22.6*
COC(=O)c1ccccc1NC(=O)CNc1cc(OC)c(OC)cc1C	-1.4	-5.8	-4.8	4.7	51.0*	1	65.2*	17.5*	25.9*
O=C(O)CC(Cc1ccc(Cl)cc1)C(=O)Nc1cc(Cl)ccc1Cl (stereo unspecified)	.	-19.6	-1.6	.	.	.	.	.	.
Cc1sc2ncnc(NC3CCN(Cc4ccccc4)CC3)c2c1C	-4.2	35.7	2.0	20.2	45.1*	1	61.5*	16.0*	25.2*
CC(C)N=c1scc(-c2cccs2)n1/N=C/c1ccc(O)c(O)c1O	14.9	16.7	4.4	-1.1	-15.4	0.9	.	.	.
CCCC(=O)N1CCN(c2ccc(NC(=O)c3cc4ccccc4o3)cc2Cl)CC1	-3.2	53.6*	0.6	29.9	50.3*	1	43.2	2.6	-2.5
COc1ccc(NS(=O)(=O)c2ccc(NC(C)=O)cc2)c(OC)c1	-6.2	-3.3	4.9	8.8	2.0	1.1	.	.	.
Cc1nc2cc(-c3ccccc3)[nH]n2c(=O)c1C	.	9.6	6.4	.	.	.	.	.	.
Cn1c(=O)c2cc(S(=O)(=O)Nc3cc(C(=O)O)cc(C(=O)O)c3)ccc2n(C)c1=O	-0.8	-5.8	-2.1	5.4	0.3	1	.	.	.
CC(=O)Oc1c(-c2ccc(Br)o2)oc2ccccc2c1=O	.	5.4	-5.1	.	.	.	.	.	.
COC(=O)c1ccccc1NC(=O)c1sc(Cl)nc1C	.	7.8	0.4	.	.	.	.	.	.
COc1ccccc1N1CCN(c2ccc(-c3ccccc3)nn2)CC1	90.1*	86.8*	14.9	36.8	67.1*	0.1	40.9	18.1*	-65.0
CCC1CCCCN1CCCNC(=O)CS(=O)(=O)Cc1nc(-c2cccc(OC)c2)oc1C (stereo unspecified)	.	6.0	2.2	.	.	.	.	.	.
O=C(/C=C/c1ccc(Cl)c([N+](=O)[O-])c1)Nc1cccnc1	2.7	-9.4	-2.6	4.1	27.7	1	.	.	.
CCN(CC)c1ccc(S(=O)(=O)N2CCOCC2)cc1NC(=O)CN1CCN(Cc2ccccc2)CC1	.	9.4	2.6	11.1	.	.	.	.	.
O=C(CCCn1cnc([N+](=O)[O-])n1)Nc1cccc(Cl)c1Cl	-3.0	13.9	-6.4	-0.4	-11.7	1	.	.	.
O=C(Nc1ccc(N2CCN(C(=O)c3ccco3)CC2)c(Cl)c1)c1cc2ccccc2o1	3.3	60.9*	2.5	21.0	47.8*	1	47.8*	10.8	3.9
COc1ccc(OCc2cc(C(=O)N3CCC(c4ccccc4)CC3)no2)c(Cl)c1	.	23.6	3.3	.	.	.	.	.	.
Cc1ccc(C(=S)N2CCN(Cc3ccccc3)CC2)cc1	-5.2	-4.6	-5.1	17.0	9.6	1.1	.	.	.
Cn1nc(C(C)(C)C)cc1C(=O)NCc1ccc(N2CCCC2=O)cc1	-4.4	18.6	2.0	12.2	58.9*	1	62.8*	29.2*	33.0*
Clc1ccc(CSc2nnc(Cn3cnc4ccccc43)o2)cc1	-4.1	16.9	1.7	-2.8	63.3*	1	45.1*	11.9	8.0
COc1cc(/C=C2\NC(=S)NC2=O)ccc1OCc1cccc(C(=O)O)c1	.	-9.1	4.4	.	.	.	.	.	.
CCOC(=O)C1C(=O)CC(C)(O)C(C(=O)OCC)C1c1ccc(N(CC)CC)cc1 (stereo unspecified)	-5.3	-3.3	-2.1	13.2	-0.7	1.1	.	.	.
Cc1ccc(NC(=O)c2ccc(CN3CCc4ccccc4C3)cc2)cc1	-0.3	23.1	-1.2	26.5	70.8*	1	66.8*	17.5*	-7.8
SMILES	FLuc inh counter	TRAIL sens C8	HSP90 inh	PPC-1+TRAIL kill	STAT3 inh-1	FLuc stim CS	STAT3 inh-2	NFkB inh STAT3ct	STAT1 inh STAT3c
O=C(Cc1cccs1)N1CCN(S(=O)(=O)c2cccc([N+](=O)[O-])c2)CC1	.	-6.5	-1.6	.	.	.	.	.	.
O=C1CCC(=O)N1c1ccc(CSc2nc3ccccc3[nH]2)cc1	16.3	10.9	4.3	12.0	2.0	0.8	.	.	.
COc1ccc(CCC(=O)Nc2ccc(Cl)c(S(=O)(=O)N3CCCC3)c2)cc1	.	2.3	2.4	15.0	.	.	.	.	.
CSc1ccc(CN2CCN(C(=O)c3ccc([N+](=O)[O-])cc3)CC2)cc1	-3.7	36.2	-1.1	18.4	54.6*	1	59.5*	12.6	-3.2
COc1ccc2cc(-c3cc(C(=O)OCC(=O)Nc4c(C)n(C)n(-c5ccccc5)c4=O)c4ccccc4n3)ccc2c1	94.3*	96.9*	3.4	92.4*	46.6*	0.1	55.6*	10.0	-15.3
CC(=O)Nc1ccc2oc(-c3ccccc3Br)nc2c1	28.2	22.1	7.1	34.8	48.4*	0.7	11.9	-38.1	-127.4
COc1ccc(/C=C2/SC(=S)N(CCC(=O)O)C2=O)cc1	34.1	3.3	7.9	12.8	56.8*	0.7	57.3*	31.8*	12.0
O=C(Oc1ccccc1N1C(=O)C2CCCCC2C1=O)c1ccccc1 (stereo unspecified)	-6.8	5.1	2.7	-1.3	67.8*	1.1	45.6*	3.9	-15.9
Cc1ccc2oc(-c3ccco3)nc2c1	47.7	4.0	-2.7	-1.5	12.5	0.5	.	.	.
CC12CCC(=O)N1C(C(=O)Nc1nc(-c3ccccc3Cl)cs1)CS2 (stereo unspecified)	.	20.8	.	.	.	.	.	.	.
COc1cc(NC(=O)c2ccc([N+](=O)[O-])o2)ccc1NC(=O)c1cccs1	1.3	43.6	-2.1	23.3	43.6*	1	27.8	5.2	-13.6
O=C(c1ccc(CNS(=O)(=O)c2ccccc2)cc1)N1CCN(Cc2ccccc2)CC1	-0.6	30.7	2.1	2.2	44.4*	1	27.6	5.5	-16.2
CCCc1cc(=O)[nH]c(SCC(=O)N(CCOC)c2c(N)n(Cc3ccccc3)c(=O)[nH]c2=O)n1	.	-7.0	.	.	.	.	.	.	.
CCCn1c(CN(C)Cc2ccccc2)nc2c1c(=O)n(C)c(=O)n2C	-7.6	16.0	-4.4	6.1	46.0*	1.1	28.5	4.4	14.3
O=C(Nc1ccc2ccccc2c1)c1ccccc1F	.	15.6	16.0	.	.	.	.	.	.
COc1ccc(C(C)(O)c2nc(-c3ccc4c(c3)OCO4)cs2)cc1 (stereo unspecified)	.	-6.8	.	.	.	.	.	.	.
Cc1ccc(S(=O)(=O)/N=C2\C=C(NS(=O)(=O)c3ccccc3)C(=O)c3ccccc32)c(C)c1	.	1.5	.	.	.	.	.	.	.
O=C1NC(c2ccc3ccccc3c2)Nc2ccccc21 (stereo unspecified)	.	29.2	.	.	.	.	.	.	.
